Most compounds without a hit are left out; they make up all but 5.9% or so of the library.
Pf Dd2 growth: P. falciparum Dd2 growth inhibition. actives 2.3% (n = 94,000). SYBR Green, 72 h; hits give low values. AID 1159554. activity change, % at 10 µM; in the data active = activity change below about -80%; inconclusive = no clear call, values can overlap the other calls
KDM4C inh: blocks human GASC-1 (KDM4C) demethylase activity; actives 0.15% (n = 96,000); Q9H3R0; inhibition, % at 12.5 µM; GST-KDM4C 2-372, H3K9me3 peptide, LANCE TR-FRET; AID 720574;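 active = mean replicate inhibition above about 25%, with at least 55% of replicates also reaching it, limit read from the data, passing the limit was not always enough; inconclusive = only one of those two conditions met; inactive = neither condition met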
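Test system – GST-tagged GASC-1 (JMJD2C) catalytic fragment, aa 2-372 · Medium – HEPES buffer, pH 7.5, plus ascorbate · Reagent – H3K9me3 peptide with Fe(II)/2OG · Compound – one test concentration per compound · Timing – 30 min reaction, 60 min detection, RT · Technique – TR-FRET with Eu antibody and ULight streptavidin, EDTA stop · Read-out basis – inhibition from TR-FRET ratio decrease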
IDH1 mut inh: IDH1 R132H (human) inhibition | actives 0.18% (n = 70,000) | inhibition, % at 10 µM | IDH1 R132H reductase, diaphorase/resazurin fluorescence, 60 min | AID 624101 | O75874; in the data active = inhibition above about 34%; inconclusive = no clear call, values can overlap the other calls; inactive = below about 11%;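 note: 0% = DMSO and 100% = no enzyme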
Target sequence (O75874 whole entry R132H): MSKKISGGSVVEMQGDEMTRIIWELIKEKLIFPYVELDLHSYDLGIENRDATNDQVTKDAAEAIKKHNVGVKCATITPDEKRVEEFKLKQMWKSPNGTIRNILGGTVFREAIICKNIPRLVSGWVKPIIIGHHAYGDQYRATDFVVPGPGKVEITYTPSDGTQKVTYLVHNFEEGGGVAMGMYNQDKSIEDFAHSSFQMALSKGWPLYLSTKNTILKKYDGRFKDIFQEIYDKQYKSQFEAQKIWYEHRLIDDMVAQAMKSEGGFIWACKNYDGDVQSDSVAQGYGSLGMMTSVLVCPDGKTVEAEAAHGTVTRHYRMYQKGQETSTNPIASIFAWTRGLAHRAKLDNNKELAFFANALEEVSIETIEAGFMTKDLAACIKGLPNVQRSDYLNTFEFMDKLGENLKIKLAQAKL
T cruzi growth-1: T. cruzi proliferation inhibition | T. cruzi beta-gal in NIH3T3, GalScreen luminescence, 90 h | inhibition, % at 8.34 µM | actives 5.9% (n = 77,000) | AID 624255;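 active = mean inhibition above about 93%, with at least 55% of replicates each passing it, limit read from the data, passing the limit was not always enough; inconclusive = only one of those two conditions holds; inactive = neither condition holds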
T cruzi growth-2: inhibitors of T. cruzi proliferation. shares compounds with T cruzi growth-1. AID 651739. inhibition, % at 8.35 µM. T. cruzi beta-gal in NIH3T3, GalScreen luminescence, 90 h. actives 72% (n = 5,600);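 active = mean replicate inhibition above about 95% and at least 55% of replicates individually reaching it, limit read from the data; inconclusive = only one of the two criteria is met; inactive = neither criterion is met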
T cruzi growth-3: Trypanosoma cruzi proliferation inhibition; shares compounds with T cruzi growth-1; inhibition, % at 2.09 µM; T. cruzi beta-gal in NIH3T3, GalScreen luminescence, 90 h; actives 21% (n = 5,600); AID 651740;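 active = mean inhibition above about 95%, with at least 55% of replicates also reaching it, limit read from the data; inconclusive = meets just one of the two conditions; inactive = meets neither condition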;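 note: plate controls were neutral control median for no effect and positive control median for full effect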
3T3 cytotox: kills mouse NIH/3T3 fibroblasts. shares compounds with T cruzi growth-1. NIH/3T3 viability, CellTiter-Glo ATP luminescence, 90 h. cytotoxicity (signal decrease), % at 8.35 µM. actives 14% (n = 5,600);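 active = mean signal decrease across replicates above about 35% based on untreated-well scatter, with enough replicates individually passing, limit read from the data; inconclusive = no rule stated though some were filed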;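 note: 0% = median of neutral control wells and 100% = median of positive control wells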
NIH3T3 tox 2: kills mouse NIH/3T3 fibroblasts; shares compounds with T cruzi growth-1; NIH/3T3 viability, CellTiter-Glo ATP luminescence, 90 h; inhibition, % at 24.9 µM; actives 56% (n = 5,600);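 active = mean loss of cell viability signal at or above a set limit, and enough replicates individually reaching it; inconclusive = meets only the mean limit or only the replicate share; inactive = meets neither condition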;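 note: 0% = median of neutral control wells and 100% = median of positive control wells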
* = called active by the depositor; ? = inconclusive; / = no result shown.

SMILES	Pf Dd2 growth	KDM4C inh	IDH1 mut inh	T cruzi growth-1	T cruzi growth-2	T cruzi growth-3	3T3 cytotox	NIH3T3 tox 2
C[C@@H]1CCCCO[C@@H](CN(C)S(=O)(=O)c2cn(C)cn2)[C@@H](C)CN([C@@H](C)CO)C(=O)c2cc(NS(C)(=O)=O)ccc2O1	39	1	-2	102*	78	-11	-20	-31
COc1ccc(NC(=O)Nc2ccc3c(c2)[C@@H]2C[C@@H](CC(=O)NCCc4ccccc4)O[C@@H](CO)[C@@H]2O3)cc1	-38	-5	1	179*	111*	105*	6	4
OC[C@@H]1[C@@H](c2ccc(C#CC3(O)CCCC3)cc2)[C@H]2CN(Cc3ccccc3F)CCCCN12	-26	-1	/	105*	67	20	1	58*
C[C@@H]1CN([C@@H](C)CO)S(=O)(=O)c2ccc(C#CC3CCCCC3)cc2O[C@H]1CN(C)C(=O)Cc1ccncc1	-70	0	66*	?	103*	78	17	103*
N#Cc1ccc(-c2ccc([C@H]3[C@H](CO)N4CCCCN(S(=O)(=O)c5ccccc5)C[C@@H]34)cc2)cc1	-36	-1	/	116*	108*	55	51*	88*
CC1(O)CC(=O)c2c(ccc3c2C(=O)c2cccc(O)c2C3=O)C1 (stereo not given)	/	/	0	/	/	/	/	/
C[C@@H]1CCCCO[C@@H](CN(C)Cc2ccccc2)[C@@H](C)CN([C@H](C)CO)C(=O)c2cc(NC(=O)Nc3ccc(C(F)(F)F)cc3)ccc2O1	32	0	/	?	89	115*	29	12
C[C@@H]1CN([C@H](C)CO)C(=O)c2cc(NS(=O)(=O)c3ccc(Cl)cc3)ccc2O[C@@H](C)CCCCO[C@H]1CN(C)S(=O)(=O)c1ccc(F)cc1	-53	0	1	103*	100*	110*	8	-9
Cc1nc([N+](=O)[O-])c(Sc2nc3ncc(Cl)cc3[nH]2)n1Cc1ccccc1	/	/	0	/	/	/	/	/
Cc1ccc(S(=O)(=O)N2CCN(c3ccc([N+](=O)[O-])c(NCc4ccco4)c3)CC2)cc1C	/	/	1	/	/	/	/	/
C[C@H](CO)N1C[C@H](C)[C@H](CN(C)S(=O)(=O)c2ccc(Cl)cc2)OCCCC[C@H](C)Oc2ccc(NC(=O)Nc3ccc4c(c3)OCO4)cc2C1=O	-69	-1	/	104*	103*	102*	-2	16
O=C(C[C@H]1CC[C@H]2[C@@H](COC[C@H](O)CN2Cc2ccc(Oc3ccccc3)cc2)O1)N1CCOCC1	-25	3	/	3	/	/	/	/
Cc1ccc(OCC(=O)Nc2nc(C)cc(C)n2)cc1	/	/	1	/	/	/	/	/
C[C@H]1CN([C@@H](C)CO)C(=O)c2c(c3ccccc3n2C)-c2ccccc2CO[C@@H]1CN(C)Cc1cccc(F)c1	-75	-7	/	/	/	/	/	/
Cc1cccc(OCC(O)Cn2cnc3cc(C)c(C)cc32)c1 (stereo not given)	/	/	-1	/	/	/	/	/
CCC(=O)N1CCCCN2[C@@H](CO)[C@@H](c3ccc(C#Cc4cccnc4)cc3)[C@@H]2C1	-24	1	/	111*	102*	76	8	8
C[C@H](CO)N1C[C@H](C)[C@@H](CN(C)C(=O)Nc2ccc(C(F)(F)F)cc2)Oc2ccc(NC(=O)Nc3ccccc3)cc2CC1=O	-64	10	1	20	/	/	/	/
O=C(NC[C@H]1N[C@H](CO)[C@@H]1c1ccc(C2=CCCCC2)cc1)c1ccc(F)cc1	-10	0	/	96*	100*	51	-1	106*
C[C@@H]1CN([C@@H](C)CO)C(=O)c2cc(NC(=O)Nc3ccc(F)cc3)ccc2O[C@@H]1CN(C)Cc1ccc(-c2ccccc2)cc1	-2	-2	-1	94*	96*	87	57*	102*
O=C(C1CCCC1)N1CCCCN2[C@H](CO)[C@@H](c3ccc(-c4ccncc4)cc3)[C@H]2C1	45	/	/	?	55	36	11	19
CN1c2ccc(-c3ccccc3)cc2[C@@H]2[C@@H](CCN2C(=O)c2ccncc2)[C@H]1CO	13	0	/	86	/	/	/	/
COc1ccc(F)cc1S(=O)(=O)n1cnc2cc(C)c(C)cc21	/	/	-1	/	/	/	/	/
O=C(Nc1cccc(F)c1)N1CCCCN2[C@H](C1)[C@@H](c1ccc(-c3ccncc3)cc1)[C@@H]2CO	-37	-2	/	111*	111*	70	-19	7
CC1(C)CC(=O)C2=C(C1)Nc1ccccc1N(C(=S)NCc1ccco1)C2c1cccnc1 (stereo not given)	/	/	5	/	/	/	/	/
O=C(NCc1ccc(F)cc1)[C@H]1[C@H](CO)[C@H]2Cn3c(ccc(C4=CCCCC4)c3=O)[C@@H]1N2	/	-3	/	-132	/	/	/	/
SMILES	Pf Dd2 growth	KDM4C inh	IDH1 mut inh	T cruzi growth-1	T cruzi growth-2	T cruzi growth-3	3T3 cytotox	NIH3T3 tox 2
C[C@@H]1CN([C@H](C)CO)C(=O)c2cc(NS(=O)(=O)c3ccc(Cl)cc3)ccc2O[C@@H](C)CCCCO[C@@H]1CN(C)S(=O)(=O)c1ccccc1	-64	-3	1	118*	104*	93	-27	22
C[C@@H]1CCCCO[C@H](CN(C)C(=O)Nc2ccc(C(F)(F)F)cc2)[C@@H](C)CN([C@H](C)CO)C(=O)c2cc(NS(=O)(=O)c3ccc(Cl)cc3)ccc2O1	-57	1	-2	104*	99*	58	7	22
Cc1cc(C(F)(F)F)nn1CCCNC(=O)c1cccs1	/	/	0	/	/	/	/	/
Cc1ccc2ccc(C(Nc3ccccn3)c3c(F)cccc3Cl)c(O)c2n1 (stereo not given)	/	/	0	/	/	/	/	/
COc1cccc(CN2CCCCN3[C@@H](CO)[C@H](c4ccc(C#Cc5cccnc5)cc4)[C@@H]3C2)c1	-69	0	/	117*	109*	44	19	103*
Cc1sc(NC(=O)COc2ccc(-c3ccccc3)cc2)c(C(N)=O)c1C	/	/	0	/	/	/	/	/
C[C@H](CO)N1C[C@H](C)[C@H](CN(C)C)Oc2cc(-c3ccccc3F)ccc2S1(=O)=O	-6	7	-2	?	19	9	6	50*
C[C@H](CO)N1C[C@H](C)[C@@H](CN(C)Cc2ccc(F)cc2)Oc2cc(C#Cc3ccccn3)ccc2S1(=O)=O	-34	-33	0	127*	106*	102*	4	-10
C[C@@H]1CCCCO[C@@H](CN(C)C(=O)Nc2ccc(F)cc2)[C@@H](C)CN([C@H](C)CO)C(=O)c2cc(NC(=O)C3CCCCC3)ccc2O1	-48	-2	1	56	/	/	/	/
O=C(CCN1C(=O)C2C3c4ccccc4C(c4ccccc43)C2C1=O)Oc1ccccc1[N+](=O)[O-] (stereo not given)	/	/	0	/	/	/	/	/
Cc1ccc(S(=O)(=O)N2C[C@H](O)COC[C@@H]3O[C@H](CC(=O)NCc4ccc(Cl)c(Cl)c4)CC[C@H]32)cc1	-29	0	/	88	/	/	/	/
